Data taken from ChEMBL document CHEMBL1212938, “Inhibition of mycobacterial replication by pyrimidines possessing various C-5 functionalities and related 2'-deoxynucleoside analogues using in vitro and in vivo models” (J Med Chem, 2010).
≈ marks a conversion by molar mass, not a printed value.

What was measured:
[1] = system: Mycobacterium tuberculosis; test: Antitubercular activity against Mycobacterium bovis BCG at 100 ug/ml after 6 days by microplate alamar blue assay; type: functional; conditions: variant bovis BCG, 144 h
Procedure, shortened: (§1)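 MABA run in 7H9GC medium, with drug diluted from DMSO stocks made at 100× the highest final concentration. Final levels were 100, 50, 10, 5, 2.5 and 1 μg/mL in triplicate, and the experiment was done three times. Inoculum was 2.5 × 10⁵ CFU/mL final. Alamar Blue plus Tween-80 was added once bacteria-only control wells turned pink, from day 6 on, and plates were read visually and by fluorescence after 24 h. Visual MIC is the lowest concentration preventing the blue-to-pink change. Mean percent inhibition was taken relative to bacteria-only and medium-only wells.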

[2] = system: Mycobacterium tuberculosis; test: Antitubercular activity against Mycobacterium bovis BCG at 50 ug/ml after 6 days by microplate alamar blue assay; type: functional; conditions: variant bovis BCG, 144 h; procedure, shortened: as §1
[3] = system: Mycobacterium tuberculosis; test: Antitubercular activity against Mycobacterium bovis BCG at 10 ug/ml after 6 days by microplate alamar blue assay; type: functional; conditions: variant bovis BCG, 144 h; procedure, shortened: as §1
[4] = system: Mycobacterium tuberculosis; test: Antitubercular activity against Mycobacterium bovis BCG at 1 to 5 ug/ml after 6 days by microplate alamar blue assay; type: functional, variant bovis BCG; procedure, shortened: as §1
[5] = system: Mycobacterium tuberculosis; test: Antitubercular activity against Mycobacterium bovis BCG after 6 days by microplate alamar blue assay; type: functional; conditions: variant bovis BCG, 144 h; procedure, shortened: as §1
[6] = system: Mycobacterium tuberculosis; test: Antitubercular activity against Mycobacterium bovis BCG at 5 ug/ml after 6 days by microplate alamar blue assay; type: functional; conditions: variant bovis BCG, 144 h; procedure, shortened: as §1
[7] = system: Mycobacterium tuberculosis; test: Antitubercular activity against Mycobacterium bovis BCG at 0.5 to 1 ug/ml after 6 days by microplate alamar blue assay; type: functional, variant bovis BCG; procedure, shortened: as §1
[8] = system: Mycobacterium tuberculosis; test: Antitubercular activity against Mycobacterium bovis BCG at 1 ug/ml after 6 days by microplate alamar blue assay; type: functional; conditions: variant bovis BCG, 144 h; procedure, shortened: as §1

CCCCCc1ccc(C#Cc2c[nH]c(=O)[nH]c2=O)cc1
inhibition at 100 µg/mL [1]: 90% | inhibition at 50 µg/mL [2]: 60% | inhibition at 10 µg/mL [3]: 60% | inhibition (INH) [4]: 50% | MIC50 [5]: 1 µg/mL (≈ 3.54 µM)

N[C@@H]1CONC1=O [CYCLOSERINE]
inhibition at 10 µg/mL [3]: 71% | inhibition at 5 µg/mL [6]: 50% | MIC50 [5]: 5 µg/mL (≈ 49 µM)

CCCc1ccc(C#Cc2c[nH]c(=O)[nH]c2=O)cc1
inhibition at 100 µg/mL [1]: 100% | inhibition at 50 µg/mL [2]: 70% | inhibition at 10 µg/mL [3]: 70% | inhibition (INH) [4]: 50% | MIC50 [5]: 1 µg/mL (≈ 3.93 µM)

C(C#Cc1ccccn1)#Cc1ccccn1
inhibition at 100 µg/mL [1]: 100% | inhibition at 50 µg/mL [2]: 100% | inhibition at 10 µg/mL [3]: 100% | inhibition (INH) [7]: 80% | MIC50 [5]: < 0.5 µg/mL

O=c1[nH]cc(C#Cc2ccccn2)c(=O)[nH]1
inhibition at 100 µg/mL [1]: 90% | inhibition at 50 µg/mL [2]: 75% | inhibition at 10 µg/mL [3]: 75% | inhibition at 5 µg/mL [6]: 60% | MIC50 [5]: < 5 µg/mL

Nc1nc(=O)n([C@H]2C[C@H](O)[C@@H](CO)O2)cc1C#Cc1ccccn1
inhibition at 100 µg/mL [1]: 90% | inhibition at 50 µg/mL [2]: 90% | inhibition at 10 µg/mL [3]: 80% | inhibition (INH) [4]: 50% | MIC50 [5]: 1 µg/mL (≈ 3.05 µM)

O=c1[nH]c(=O)n([C@H]2C[C@H](O)[C@@H](CO)O2)cc1C#Cc1ccccn1
inhibition at 100 µg/mL [1]: 50% | inhibition at 50 µg/mL [2]: 90% | inhibition at 10 µg/mL [3]: 80% | inhibition (INH) [4]: 50% | MIC50 [5]: 1 µg/mL (≈ 3.04 µM)

CCCc1cc2c[nH]c(=O)nc2o1
inhibition at 100 µg/mL [1]: 90% | inhibition at 50 µg/mL [2]: 50% | inhibition at 10 µg/mL [3]: 50% | MIC50 [5]: 10 µg/mL (≈ 56.1 µM)

CCCCCc1cc2c[nH]c(=O)nc2o1
MIC50 [5]: 100 µg/mL (≈ 485 µM)

NNC(=O)c1ccncc1 [ISONIAZID]
inhibition at 1 µg/mL [8]: 100% | MIC50 [5]: < 1 µg/mL

CO[C@H]1/C=C/O[C@@]2(C)Oc3c(C)c(O)c4c(O)c(c(/C=N/N5CCN(C)CC5)c(O)c4c3C2=O)NC(=O)/C(C)=C\C=C\[C@H](C)[C@H](O)[C@@H](C)[C@@H](O)[C@@H](C)[C@H](OC(C)=O)[C@@H]1C [RIFAMPIN]
inhibition at 1 µg/mL [8]: 100% | MIC50 [5]: < 1 µg/mL

O=c1[nH]cc(C#Cc2ccccc2)c(=O)[nH]1
inhibition at 100 µg/mL [1]: 90% | inhibition at 50 µg/mL [2]: 90% | inhibition at 10 µg/mL [3]: 40% | MIC50 [5]: ≥ 10 µg/mL
